Measurements from PubChem BioAssay.
Active and inactive are the calls of the source.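 The calls were made as follows: active = GFP response above 150% of the DMSO control; inconclusive = fewer than 70 events counted in any yeast strain; inactive = the rest.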

Assay: RPL19A-GFP modulators, yeast TOR pathway, confirmation, cell-based, S. cerevisiae, flow cytometry, cherry picks, mother/daughter gates (AID 2270)
Settings: S. cerevisiae RPL19A-GFP strain, 3 h, measured here: mother cell gate, at 10 µM, stronger effect = lower value, 100 = same GFP as DMSO wells

Compound	GFP response vs DMSO [%]
O=C(Nc1ccc(NC(=O)c2cc3ccccc3o2)cc1)c1ccc2c(c1)OCCO2	102
Cc1ncc2c(n1)-c1cc(F)ccc1SC2	103
Cc1ccc(S(=O)(=O)Cc2cc(F)c([N+](=O)[O-])cc2[N+](=O)[O-])cc1	62.6
C/C(CC(=O)Nc1cc(C)ccn1)=N\NC(=O)c1cccc(F)c1	98.7
CN=C(NC)SC1CC(=O)N(c2ccccc2)C1=O (stereo not drawn)	102
O=C1/C(=C\c2ccc(O)c(O)c2)SC(=S)N1Cc1ccccc1	100
COc1cc(/C=C2\C(=O)N(CCC#N)N=C2C)c(Br)cc1OC(C)C	102
CCn1c(=O)c(C(=O)Nc2nc3ccccc3[nH]2)c(O)c2ccccc21	67
CC1CN(c2nc3ccccn3c(=O)c2/C=C(\C#N)C(N)=O)CC(C)O1 (stereo not drawn)	95.8
CCOC(=O)CSC1=NC(=O)/C(=C\c2ccc(Cl)cc2)S1	94.6
O=C(N/N=C/c1ccccc1Cl)c1cccc(F)c1	99.8
CCN(CC)CCNC(=O)Cn1c(-c2ccccn2)nc2ccccc21	99.6
COc1ccc(N2C(=O)C(Cl)=C(Nc3ccccc3OC)C2=O)cc1	102
COc1ccc(C(=O)/C=C/c2ccccc2C(F)(F)F)cc1	99.5
O=C(COc1ccc(F)cc1Cl)Nc1nc(-c2ccccn2)cs1	97.1
COc1ccc(/C=N/NC(=O)C2(C)NC(C)(C)Cc3ccccc32)cc1 (stereo not drawn)	95.3
COc1ccc(OC)c(C2CC(c3c(-c4ccccc4)c4cc(Cl)ccc4[nH]c3=O)=NN2S(C)(=O)=O)c1 (stereo not drawn)	102
Cc1ccc(/C=C/C(=O)N2CC(C)CC(C)C2)o1 (stereo not drawn)	101
COc1ccc(CCNC2=C(Cl)C(=O)N(CCc3ccc(OC)c(OC)c3)C2=O)cc1OC	99.3
O=S1(=O)Nc2c(ccc3cccnc23)-c2ccccc21	103

Compound	GFP response vs DMSO [%]
O=C(/C=C/c1cc(Br)ccc1O)c1ccco1	99
COc1cc(NC(C)=O)ccc1NC(=O)c1cc2ccccc2o1	98.2
COc1ccc(CC2=CC(=O)c3ccccc3C2=O)cc1	99.3
C=CCn1cc(/C=C/c2cc[n+](C)cc2)c2ccccc21	103
C[n+]1ccc(/C=C/c2c[nH]c3ccc(F)cc23)cc1	102
CCSc1nnc(NC(=O)c2nc(S(=O)(=O)Cc3ccc(F)cc3)ncc2Cl)s1	103
COc1ccc(C2c3c(oc4ccccc4c3=O)C(=O)N2CCN2CCOCC2)cc1OC (stereo not drawn)	101
Cc1ccc(C(=O)c2c3ccccc3[n+]([O-])n2CCO)cc1	96.6
CC(=O)Nc1ccc(S(=O)(=O)NC(CC(=O)NCCC2=CCCCC2)C(C)C)cc1 (stereo not drawn)	101
Cc1ccc(C(=O)NNC(=S)NC(=O)COc2ccccc2)cc1	110
Cc1occc1-c1nnc(-c2cc([N+](=O)[O-])cc([N+](=O)[O-])c2)o1	85.9
Cc1ccc(NS(=O)(=O)c2ccc(CCC(=O)N3CCOCC3)cc2)cc1	94.9
O=C1Nc2ccc(Br)cc2/C1=C/C1CC=CCC1 (stereo not drawn)	105
CN1CC(=O)NC1=NC(=O)C12CC3CC(CC(C3)C1)C2	96
O=S(=O)(c1ccc(Oc2ccccc2)cc1)N1CCOCC1	98.2
COc1cc(NC(=O)c2oc3ccccc3c2C)ccc1NC(=O)c1ccco1	98.4
CCCN1CCN(C(=O)c2oc3ccccc3c2NC(=O)COc2ccc(OC)cc2)CC1	99.8
COc1cc(/C=C2\N=C(c3ccccc3)OC2=O)ccc1OC(C)=O	96.3
COc1ccc(NC(=O)/C(Cl)=C(/Cl)S(=O)Cc2ccccc2)cn1 (stereo not drawn)	95.5

Assay: LAP4-GFP expression modulators in yeast, confirmation, cell-based, cherry picks, flow cytometry, mother/daughter gates (AID 2271);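 also: ratio of sample to DMSO plate mean so 100% equals DMSO level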
Settings: S. cerevisiae LAP4-GFP strain, 3 h, at 10 µM, stronger effect = higher value, 100 means same as DMSO control
Method in brief: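 Measured by: GFP by flow cytometry. Test system: GFP-fusion yeast strain. Input: yeast cells seeded at OD600 of 0.2. Timing: 30 °C, 3 h compound incubation, rotating. Buffer or medium: synthetic complete medium for yeast. Benchmarks: DMSO-only negative wells, rapamycin 400 ng/mL positive wells. Compound: 10 µM single dose.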

Compound	GFP response relative to DMSO
O=C(Nc1ccc(NC(=O)c2cc3ccccc3o2)cc1)c1ccc2c(c1)OCCO2	97% (inactive)
Cc1ncc2c(n1)-c1cc(F)ccc1SC2	87.6% (inactive)
Cc1ccc(S(=O)(=O)Cc2cc(F)c([N+](=O)[O-])cc2[N+](=O)[O-])cc1	251% (active)
C/C(CC(=O)Nc1cc(C)ccn1)=N\NC(=O)c1cccc(F)c1	97.4% (inactive)
CN=C(NC)SC1CC(=O)N(c2ccccc2)C1=O (stereo not drawn)	99.8% (inactive)
O=C1/C(=C\c2ccc(O)c(O)c2)SC(=S)N1Cc1ccccc1	116% (inactive)
COc1cc(/C=C2\C(=O)N(CCC#N)N=C2C)c(Br)cc1OC(C)C	165% (active)
CCn1c(=O)c(C(=O)Nc2nc3ccccc3[nH]2)c(O)c2ccccc21	169% (active)
CC1CN(c2nc3ccccn3c(=O)c2/C=C(\C#N)C(N)=O)CC(C)O1 (stereo not drawn)	96.5% (inactive)
CCOC(=O)CSC1=NC(=O)/C(=C\c2ccc(Cl)cc2)S1	197% (active)
O=C(N/N=C/c1ccccc1Cl)c1cccc(F)c1	103% (inactive)
CCN(CC)CCNC(=O)Cn1c(-c2ccccn2)nc2ccccc21	96.2% (inactive)
COc1ccc(N2C(=O)C(Cl)=C(Nc3ccccc3OC)C2=O)cc1	98.2% (inactive)
COc1ccc(C(=O)/C=C/c2ccccc2C(F)(F)F)cc1	99.2% (inactive)
O=C(COc1ccc(F)cc1Cl)Nc1nc(-c2ccccn2)cs1	132% (inactive)
COc1ccc(/C=N/NC(=O)C2(C)NC(C)(C)Cc3ccccc32)cc1 (stereo not drawn)	96.7% (inactive)
COc1ccc(OC)c(C2CC(c3c(-c4ccccc4)c4cc(Cl)ccc4[nH]c3=O)=NN2S(C)(=O)=O)c1 (stereo not drawn)	92.6% (inactive)
Cc1ccc(/C=C/C(=O)N2CC(C)CC(C)C2)o1 (stereo not drawn)	111% (inactive)
COc1ccc(CCNC2=C(Cl)C(=O)N(CCc3ccc(OC)c(OC)c3)C2=O)cc1OC	100% (inactive)
O=S1(=O)Nc2c(ccc3cccnc23)-c2ccccc21	124% (inactive)

Compound	GFP response relative to DMSO
O=C(/C=C/c1cc(Br)ccc1O)c1ccco1	151% (active)
COc1cc(NC(C)=O)ccc1NC(=O)c1cc2ccccc2o1	95% (inactive)
COc1ccc(CC2=CC(=O)c3ccccc3C2=O)cc1	101% (inactive)
C=CCn1cc(/C=C/c2cc[n+](C)cc2)c2ccccc21	108% (inactive)
C[n+]1ccc(/C=C/c2c[nH]c3ccc(F)cc23)cc1	113% (inactive)
CCSc1nnc(NC(=O)c2nc(S(=O)(=O)Cc3ccc(F)cc3)ncc2Cl)s1	103% (inactive)
COc1ccc(C2c3c(oc4ccccc4c3=O)C(=O)N2CCN2CCOCC2)cc1OC (stereo not drawn)	119% (inactive)
Cc1ccc(C(=O)c2c3ccccc3[n+]([O-])n2CCO)cc1	96.7% (inactive)
CC(=O)Nc1ccc(S(=O)(=O)NC(CC(=O)NCCC2=CCCCC2)C(C)C)cc1 (stereo not drawn)	99.2% (inactive)
Cc1ccc(C(=O)NNC(=S)NC(=O)COc2ccccc2)cc1	223% (active)
Cc1occc1-c1nnc(-c2cc([N+](=O)[O-])cc([N+](=O)[O-])c2)o1	142% (inactive)
Cc1ccc(NS(=O)(=O)c2ccc(CCC(=O)N3CCOCC3)cc2)cc1	95.4% (inactive)
O=C1Nc2ccc(Br)cc2/C1=C/C1CC=CCC1 (stereo not drawn)	131% (inactive)
CN1CC(=O)NC1=NC(=O)C12CC3CC(CC(C3)C1)C2	102% (inactive)
O=S(=O)(c1ccc(Oc2ccccc2)cc1)N1CCOCC1	96.2% (inactive)
COc1cc(NC(=O)c2oc3ccccc3c2C)ccc1NC(=O)c1ccco1	97.7% (inactive)
CCCN1CCN(C(=O)c2oc3ccccc3c2NC(=O)COc2ccc(OC)cc2)CC1	95.4% (inactive)
COc1cc(/C=C2\N=C(c3ccccc3)OC2=O)ccc1OC(C)=O	101% (inactive)
COc1ccc(NC(=O)/C(Cl)=C(/Cl)S(=O)Cc2ccccc2)cn1 (stereo not drawn)	262% (active)
